Results on 41 compounds are retold here after PubChem BioAssay AID588395 (Southern Research Specialized Biocontainment Screening …, 2011).

Calls of active or inactive are those of the source.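 Rule for the calls: active = phage lysis blocked by at least 50% at any tested dose; inconclusive = replicate wells disagree with each other; inactive = the rest.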

The first assay deals with E. coli UTI89 K1F phage lysis inhibition, OD600 3 h. The assay is described as follows: inhibitors of K1F phage lysis, dose response, capsule biogenesis inhibitor project, E. coli UTI89, set 7 (AID 588395).
Settings: not given
In outline: (§1)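 System: Uropathogenic Escherichia coli UTI89 (K1 capsule) bacterial culture | Medium: LB broth | Reagent: K1F phage | Doses: 0.78–100 µM final, 1% DMSO | Schedule: Compound pre-exposure 1.25 h at 37 °C shaking, read 3 h post-infection | Signal: OD600 absorbance | Read-out basis: Inhibition of phage lysis (%) | Benchmarks: Phage-resistant kpsM mutant culture as lysis-resistant comparison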
Take `COc1ccc2nc(NC(=O)c3ccc(Br)s3)sc2c1`: the IC50 is 2.15 µM.
Consider `O=C(Nc1ccncc1)c1ccc2ncsc2c1`, for which the IC50 is 1.31 µM.

Test system in a further assay: not listed separately
The assay is described as above. Particulars: E. coli UTI89 K1F phage lysis inhibition, OD600 3 h; at 100 µM (top of the series). In outline:
as §1
On to `COC(=O)c1ccc(NC(=O)c2ccc3ncsc3c2)cc1`, for which the inhibition of phage lysis was 9.02% (inactive).
On to `O=S(=O)(Nc1nc2ccccc2s1)c1ccc(Br)s1`, for which the inhibition of phage lysis was -2.08% (inactive).
The same measure, in the same setting: then `COc1ccc2nc(NC(=O)c3ccc(Br)o3)[nH]c2c1`, with 0.41% (inactive).
Still for that read-out and setting: the value for `O=C(Nc1nc2ccc(C(F)(F)F)cc2s1)c1ccc(Br)o1` was 1.64% (inactive).
On the same count and under the same terms, the value for `O=C(Nc1nc2ccc(Br)cc2s1)c1ccc(Br)o1` was 9.79% (inactive).
With `O=C(Nc1nc2ccc(F)cc2s1)c1ccc(Br)o1`, the inhibition of phage lysis was 15.8% (inactive).
Turning to `O=C(Nc1nc2ccc(Cl)cc2s1)c1ccc(Br)s1`, the inhibition of phage lysis was 6.12% (inactive).
For the compound `COc1ccc2nc(NS(=O)(=O)c3ccc(Br)s3)sc2c1`, the inhibition of phage lysis is -0.42% (inactive).
Same read-out and setting: then `COc1ccc2nc(NC(=O)c3ccc(C)s3)sc2c1`, with -3.86% (inactive); and `Cc1ccc(C(=O)Nc2nc3ccc(Cl)cc3s2)s1`, with -2.05% (inactive); and `O=C(Nc1nc2ccc(OC(F)(F)F)cc2s1)c1ccc(Br)o1`, with -11.1% (inactive).
Still for that read-out and setting: the value for `O=C(Nc1cccnc1)c1ccc2ncsc2c1` was 0.82% (inactive); that for `COc1ccc2nc(NC(=O)c3cc(Br)c(Br)s3)[nH]c2c1` was -1.23% (inactive); that for `O=C(Nc1nc2ccc(Br)cc2s1)c1ccc(Br)s1` was 18% (inactive).
Still for that read-out and setting: the value for `O=S(=O)(Nc1nc2ccc(Br)cc2s1)c1ccc(Br)s1` was 6.67% (inactive); that for `O=C(Nc1nc2ccc(F)cc2s1)c1ccc(Br)s1` was 6.49% (inactive); that for `O=C(Nc1nc2ccc(F)cc2s1)c1ccc(Br)cc1` was -15.7% (inactive).
As to `O=C(Nc1nc2ccc(Br)cc2s1)c1ccc(Br)cc1`, the inhibition of phage lysis was 2.55% (inactive).
`O=C(Nc1nc2ccc(C(F)(F)F)cc2s1)c1ccc(Br)cc1`: the inhibition of phage lysis was 2.13% (inactive).
Same read-out and setting: then `COC(=O)c1ccc(NC(=O)c2ccc3ncccc3c2)cc1`, with 39.1% (inactive); and `O=C(Nc1nc2ccccc2s1)c1ccc(Br)s1`, with -6.12% (inactive); and `O=C(Nc1ccc(Br)cc1)c1ccc2ncccc2c1`, with -0.43% (inactive).
As for `O=C(Nc1nc2ccc(Cl)cc2s1)c1ccc(Br)cc1`, the inhibition of phage lysis is 12.9% (inactive).
For `COc1ccc(NC(=O)c2ccc3ncsc3c2)cc1`, the inhibition of phage lysis was 4.51% (inactive).
`O=C(Nc1nc2ccccc2s1)c1ccc(Br)o1`: the inhibition of phage lysis was 0% (inactive).
As to `Cc1ccc(C(=O)Nc2nc3ccccc3s2)s1`, the inhibition of phage lysis is -9.44% (inactive).
`O=C(Nc1ccc(C(F)(F)F)cc1)c1ccc2ncccc2c1`: the inhibition of phage lysis is 2.46% (inactive).
With `COc1ccc2nc(NC(=O)c3ccc(Br)s3)[nH]c2c1`, the inhibition of phage lysis is 0.85% (inactive).
As for `Cc1ccc(C(=O)Nc2nc3ccc(Br)cc3s2)s1`, the inhibition of phage lysis was -11.1% (inactive).
As to `O=C(Nc1nc2ccc(C(F)(F)F)cc2s1)c1ccc(Br)s1`, the inhibition of phage lysis was 2.86% (inactive).
Same read-out and setting: the value for `COc1ccc2nc(NC(=O)c3ccc(Br)cc3)sc2c1` was 4.68% (inactive).
On the same count and under the same terms, the value for `COc1ccc(NC(=O)c2ccc3ncccc3c2)cc1` was -4.29% (inactive).
For the compound `O=C(Nc1nc2ccc(OC(F)(F)F)cc2s1)c1ccc(Br)cc1`, the inhibition of phage lysis is -15.3% (inactive).
On to `O=C(Nc1nc2ccccc2s1)c1ccc(Br)cc1`, for which the inhibition of phage lysis is 1.7% (inactive).
The same measure, in the same setting: then `COc1ccc2nc(NC(=O)c3ccc(Br)cc3)[nH]c2c1`, with -2.55% (inactive).
Turning to `O=C(Nc1nc2ccc(OC(F)(F)F)cc2s1)c1ccc(Br)s1`, the inhibition of phage lysis is 1.91% (inactive).
The same measure, in the same setting: then `O=C(Nc1nc2ccc(Cl)cc2s1)c1ccc(Br)o1`, with -4.26% (inactive).
The same measure, in the same setting: then `Cc1ccc(NC(=O)c2ccc3ncccc3c2)cc1`, with 0% (inactive).
Same read-out and setting: then `COc1ccc2nc(NC(=O)c3ccc(Br)o3)sc2c1`, with 41.7% (inactive).

One may read the IC50 as the concentration that gives 50% inhibition.
